PRMT1 FP inh = PRMT1 methyltransferase inhibitors, primary screen, biochemical, fluorescence polarization | Protein arginine N-methyltransferase 1 (Homo sapiens), Q99873 | actives 1.3% (n = 370,000) | recombinant PRMT1, activity-based probe fluorescence polarization | inhibition, % at 2.79 µM | AID 652257, 2013;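 active means inhibition above about 21% made by adding two undisclosed values, limit read from the data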
Target sequence (Q99873 whole entry, looked up): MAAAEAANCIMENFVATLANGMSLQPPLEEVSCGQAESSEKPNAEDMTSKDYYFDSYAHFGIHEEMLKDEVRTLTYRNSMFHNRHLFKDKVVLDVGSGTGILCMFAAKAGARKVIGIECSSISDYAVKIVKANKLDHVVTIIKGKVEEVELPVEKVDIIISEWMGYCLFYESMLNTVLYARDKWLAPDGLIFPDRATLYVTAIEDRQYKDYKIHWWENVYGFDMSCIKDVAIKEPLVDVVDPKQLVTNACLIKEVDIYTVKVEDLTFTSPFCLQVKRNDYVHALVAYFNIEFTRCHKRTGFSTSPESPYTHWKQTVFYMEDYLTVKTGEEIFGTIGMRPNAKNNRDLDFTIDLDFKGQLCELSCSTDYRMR
rCAG RNA binder = binders of r(CAG) RNA repeats, primary screen, biochemical, fluorescence; actives 1.3% (n = 370,000); r(CAG) RNA repeat, TO-PRO-1 dye displacement fluorescence; inhibition, % at 3 µM;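 active means inhibition above the plate cutoff, the mean of all test compounds on that plate plus 3 SD, cut at about 35% in these data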;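 further: higher means more dye released from RNA so lower well fluorescence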
mABHD4 FP = ABHD4 inhibitors, primary screen, biochemical, fluorescence polarization, mouse | (Lyso)-N-acylphosphatidylethanolamine lipase (Mus musculus), Q8VD66 | purified mABHD4, FP-Rh probe fluorescence polarization | inhibition, % at 8.92 µM | actives 0.54% (n = 370,000) | AID 720543, 2013;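 active means inhibition exceeding the mean over every tested compound plus 3 SD, cut at about 30% in these data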
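Assay system: mABHD4 protein; medium: HEPES pH 7.0, NaCl, Pluronic buffer; dosing: 8.92 µM, single dose; schedule: 45 min + 60 min at 25 °C; signal: FP readout, ex 525 nm / em 598 nm; read-out: normalized percent inhibition of probe labeling; repeats: single replicate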
TCR-CD3 inh = inhibitors of human TCR-CD3 interaction, primary screen, biochemical, fluorescence, TAMRA-labeled TCR probe; actives 0.37% (n = 360,000); T-cell receptor (TCR); inhibition, % at 9.4 µM; AID 651800, 2012; in the data active means inhibition above about 19%;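 further: recombinant mutant TCR 2C K166C tagged with TAMRA read by polarization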
SIAE primary = human SIAE inhibitors, primary screen, biochemical, fluorescence polarization, FP-Rh probe, 1536-well HTS; Sialate O-acetylesterase (Homo sapiens), Q9HAT2; SIAE FP-Rh probe binding; inhibition, % at 9.66 µM; actives 0.69% (n = 370,000);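 active means inhibition above a cutoff: mean of compounds within the control limits plus 3 SD of those, cut at about 17% in these data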
rCAG bind conf = small molecules binding CAG repeat RNA – biochemical, fluorescence, confirmation. shares compounds with rCAG RNA binder. r(CAG) RNA repeat, TO-PRO-1 dye displacement fluorescence. inhibition, % at 3 µM. actives 70% (n = 4,300). AID 652065, 2013;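 active means inhibition above a per-plate cutoff, the mean inhibition of sample wells plus 3 SD, cut at about 35% in these data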;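 further: loss of TO-PRO-1 fluorescence as compound displaces dye from 1x1 AA loop RNA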
dCAG dye counter = displacement of TO-PRO-1 from CAG DNA duplex, counter-screen for rCAG RNA repeat binder project, biochemical, fluorescence, TO-PRO-1 dye, d(CAG) DNA oligo. shares compounds with rCAG RNA binder. d(CAG) DNA oligo TO-PRO-1 dye displacement. inhibition, % at 3 µM. actives 94% (n = 4,300);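 active means inhibition above its plate's cutoff, the mean test-well inhibition plus 3 SD, cut at about 4.8% in these data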;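 further: hits displace the dye from DNA and so lower well fluorescence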
dCAG dye DR = inhibitors of DNA CAG/GTC TO-PRO-1 complex, dose response, counter-screen for rCAG RNA repeat binder project, biochemical, fluorescence, TO-PRO-1 dye; shares compounds with rCAG RNA binder; DNA CAG/GTC duplex TO-PRO-1 dye displacement fluorescence; IC50, µM; actives 20% (n = 250); AID 686960, 2013; in the data active means IC50 below about 10 µM
Hits are given with their value; . = inactive; / = not tested or not shown. Most compounds without a hit are left out; they make up all but 3.3% or so of the library.

SMILES	PRMT1 FP inh	rCAG RNA binder	mABHD4 FP	TCR-CD3 inh	SIAE primary	rCAG bind conf	dCAG dye counter	others
COC(=O)[C@H](CC(C)C)N1Cc2nnn(Cc3ccccc3)c2-c2cc(F)ccc2S1(=O)=O	.	.	.	/	.	/	/
O=C(C1CCCN(S(=O)(=O)c2ccc(Br)s2)C1)N1CCN(Cc2ccccc2)CC1 (stereo unspecified)	.	.	.	/	.	/	/
CCCC1CCC2(CCC(=O)N2CCSc2ccccc2)CC1 (stereo unspecified)	.	.	.	/	.	/	/
CC(COc1cccc(Cl)c1)CN1CCC(C(O)(c2ccccc2)c2ccccc2)CC1 (stereo unspecified)	.	.	.	/	.	/	/
COc1ccccc1OCC(=O)Nc1cc(NC(=O)COc2ccccc2OC)cc(C(=O)O)c1	.	46	.	.	.	.	.
CCOC(=O)c1c(NC(C)=O)sc2c1CCN(Cc1ccccc1)C2	.	.	.	.	.	/	/
S=c1[nH]nc(COc2ccccc2)n1/N=C/C(Cl)=C/c1ccccc1	.	51.6	.	.	.	72.3	34.4	dCAG dye DR=.
Cc1oc2c(cc(NS(=O)(=O)c3ccc(C(C)C)cc3)c3ccccc32)c1C(=O)O	.	54.1	.	.	.	62.6	28.0
N#C/C(=C\c1c[nH]c2ccccc12)C(=O)NC1CC1	.	53.8	.	.	.	.	.
COc1ccc(-n2nc(C(=O)NCC(=O)NCCC3=CCCCC3)c3ccccc3c2=O)cc1OC	.	36	.	.	.	.	7.3
CCOC(=O)[C@]12CCCCC/C=C\1N(CCc1ccc(Cl)cc1)C(=O)[C@H]2CC(=O)NCC12CC3CC(CC(C3)C1)C2	.	.	.	/	.	/	/
CCCc1cc(=O)[nH]c(SCC(=O)Nc2sc3c(c2C#N)CCC(C)C3)n1 (stereo unspecified)	.	66.2	.	.	.	52.7	19.9
CCOc1ccc2[nH]c(=O)c(CN(Cc3nnnn3Cc3ccco3)C3CCCCC3)cc2c1	.	.	.	.	.	/	/
O=c1/c(=C\c2cccn2-c2ccccc2)sc2nc3ccccc3n12	.	.	.	.	.	/	/
Cc1ccc(C2=Nn3c(COc4ccc(Cl)cc4)nnc3SC2CC(=O)O)cc1 (stereo unspecified)	.	47	.	.	.	42	11
Cc1ccc(S(=O)(=O)NC(=O)C2(C)CCN2C(=O)c2ccccc2CCc2ccccc2)cc1 (stereo unspecified)	.	48	.	.	.	48	14
O=C1CCCc2oc3ccc(NS(=O)(=O)c4cccc5cccnc45)cc3c21	.	.	.	.	.	/	/
CCOc1ccc(-n2c(SCC(=O)Nc3ccccc3-c3ccccc3)nnc2-c2ccncc2)cc1	.	.	.	/	.	/	/
CC(=O)Oc1ccc(C(=O)Nc2cccc(C(=O)Nc3ccccc3C(=O)O)c2)cc1	.	50	.	.	.	44	12
CCCCN(CCCC)c1ccc(C(=O)c2ccccc2C(=O)O)c(O)c1	.	72	.	.	.	57	21
O=S(=O)(Nc1ncccn1)c1ccc(NC(=S)NCCc2ccc(Cl)cc2)cc1	.	38	.	.	.	.	.
CC1(C(=O)NS(=O)(=O)c2cccc(OC(F)F)c2)CCN1C(=O)CC(c1ccccc1)c1ccccc1 (stereo unspecified)	.	52	.	.	.	46	14
Cc1ccc(OC[C@@H](O)CN2CCC(C(O)(c3ccccc3)c3ccccc3)CC2)cc1	.	.	.	/	.	/	/
COc1cccc(/C=C2/SC(=O)N(CC(=O)N3CCc4ccccc4C3)C2=O)c1OCC(=O)O	.	37	.	.	.	36	9.7
CNC(=O)C[C@H]1C(=O)N(CCc2ccccc2)C[C@@H]1CSC	.	.	.	.	.	/	/
SMILES	PRMT1 FP inh	rCAG RNA binder	mABHD4 FP	TCR-CD3 inh	SIAE primary	rCAG bind conf	dCAG dye counter	others
NC(N)=N/N=C(\N=Nc1ccccc1)c1cccc2cccnc12	.	.	.	.	.	/	/
Cc1oc2c(cc(NS(=O)(=O)c3cccs3)c3ccccc32)c1C(=O)OC(C)C	.	37.4	.	.	.	.	9.5
O=c1cc(-c2ccccc2)[nH]n1-c1ccccc1	.	59.4	.	.	.	.	.
Cc1ccc(C)c(OCC(=O)Nc2ccc(C(=O)O)cc2NC(=O)COc2cc(C)ccc2C)c1	.	74	.	.	.	75	40
O=C(NCc1cccnc1)O[C@H]1CC[C@@]23CCCN2C(=O)CCC[C@H]3C1	.	/	.	/	.	/	/
CCOC(=O)N1CCN(C(=O)C[C@H]2C[C@@]3(C(=O)OC)C(=C[C@H](C4CCCC4)O[C@@H]3C)N(CCC3=CCCCC3)C2=O)CC1	.	.	.	/	.	/	/
CCOC(=O)CSc1nc2c(sc(=S)n2-c2ccccc2)c(=O)[nH]1	.	.	.	.	.	/	/
COc1ccc2nc(N/C(=N/S(=O)(=O)c3cccs3)c3ccccc3Cl)sc2c1	.	48	.	.	.	41	13
COC(=O)C1CN(Cc2ccccc2)CCS(=O)(=O)N1Cc1cn(Cc2ccc(C)cc2)nn1 (stereo unspecified)	.	.	.	/	.	/	/
CC(=O)N1[C@@H](CO)[C@@H](c2ccc(-c3cccc(F)c3)cc2)[C@@H]1CNCC1CCC1	.	.	.	/	.	/	/
CCC1CCC(NC2CCCCNC2=O)CC1 (stereo unspecified)	.	.	.	.	.	/	/
CCCn1nc(C(=O)Nc2cc(S(=O)(=O)Nc3ccc(OC)cc3)ccc2O)c2ccccc2c1=O	.	61.5	.	.	.	54.1	18.8
O=C(c1cc(F)ccc1F)N1CCC(Oc2cccnc2)CC1	.	.	.	/	.	/	/
CCOc1ccc(-n2c(=S)sc3c(=O)[nH]c(SCC(=O)NCc4ccco4)nc32)cc1	.	47.2	.	.	.	40.9	11.8
C=CCNc1nc(N)c(C(=C(C#N)C#N)c2ccc(Br)cc2)s1	.	38.1	.	.	.	.	10.3
CCNC(=S)NNC(=O)CSc1nc2ccccc2c(=O)n1-c1ccc(Cl)cc1	.	.	.	/	.	/	/
Cc1ccc(NC(=O)C(OC(=O)c2ccccc2Cl)c2ccccc2)cc1Cl (stereo unspecified)	.	.	.	.	.	/	/
Cc1ccc([C@@H]2CC=C(C(=O)O)[C@H](c3ccc(Br)cc3)N2S(=O)(=O)c2ccc(C)cc2)cc1	.	82	.	.	.	84	50
CC(C)S(=O)(=O)C1=NSC2=NC(=O)/C(=C\c3ccc(-c4ccccc4)o3)C(=N)N21	.	38	.	.	.	87	66

High-throughput results: PubChem BioAssay, The Scripps Research Institute Molecular Screening Center
